Assay results as given in ChEMBL document CHEMBL4706674 (Bioorg Med Chem Lett, 2021).

Key:
[1] = system: Human immunodeficiency virus 1; test: Antiviral activity against wild type HIV-1 NL4-3 infected in MT-2 cells assessed as inhibition of viral replication in presence of 40% human serum and 27 mg/ml human serum albumin by luciferase reporter gene based multicycle replication assay; type: functional, organism-based; conditions: Human immunodeficiency virus 1, NL4-3, MT2
[2] = Metabolic stability in human liver microsomes assessed as half life; type: ADME, Microsome; conditions: time 2 min
[3] = Metabolic stability in rat liver microsomes assessed as half life; type: ADME, Microsome; conditions: time 2 min
[4] = AUC (0 to 24) in rat at 5 mg/kg, po measured after 24 hrs; type: ADME, organism-based; set-up: route oral, time 24 hrs, dose 5 mg/kg; conditions: in vivo
Method in brief: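 Rats dosed orally at 5 mg/kg (IV arm 1 mg/kg). Vehicle was PEG 300/ethanol/Tween 80 (89:10:1 v/v) or PEG 300/ethanol/0.1 N NaOH/Tween 80 (84.5:10:5:0.5 v/v). Values are the mean of 3 rats unless noted (some n = 2), from a full 24 h PK run; AUC_total also drew on a 6 h PK screen.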

[5] = Tmax in rat at 5 mg/kg, po measured after 24 hrs; type: ADME, organism-based; conditions: in vivo
Method in brief: (§1)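 Rats dosed 5 mg/kg PO and 1 mg/kg IV; each value is the mean of 3 rats unless otherwise noted (some n = 2). Vehicle PEG 300/ethanol/Tween 80 (89:10:1 v/v), or PEG 300/ethanol/0.1 N NaOH/Tween 80 (84.5:10:5:0.5 v/v). F, tmax, Cmax and CL come from a full 24 h PK screen. AUCtotal is derived from the full 24 h run plus a 6 h PK screen.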

[6] = Clearance in rat at 1 mg/kg, iv measured after 24 hrs; type: ADME, organism-based; conditions: in vivo; method in brief: as §1
[7] = Volume of distribution at steady state in rat at 1 mg/kg, iv; type: ADME, organism-based; conditions: in vivo, read-out: Vdss
[8] = system: Human immunodeficiency virus 1; test: Antiviral activity against wild type HIV-1 NL4-3 infected in MT-2 cells assessed as inhibition of viral replication in presence of 10% of fetal bovine serum by luciferase reporter gene based multicycle replication assay; type: functional, organism-based; conditions: Human immunodeficiency virus 1, NL4-3, MT2
[9] = system: Human immunodeficiency virus 1; test: Antiviral activity against wild type HIV-1 NL4-3 harbouring Gag AV370 mutant infected in MT-2 cells assessed as inhibition of viral replication in presence of 10% of fetal bovine serum by luciferase reporter gene based multicycle replication assay; type: functional, organism-based; conditions: Human immunodeficiency virus 1, NL4-3, MT2
Method in brief: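 Multiple-cycle replication assay in MT-2 cells using NL4-3-derived virus carrying a Renilla luciferase reporter (NLRepRlucP373S) as the growth marker. V370A and ΔV370 viruses are identical to WT except for that single substitution or deletion at position 370.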

[10] = system: Human immunodeficiency virus 1; test: Antiviral activity against wild type HIV-1 NL4-3 harbouring Gag V370A mutant infected in MT-2 cells assessed as inhibition of viral replication in presence of 10% of fetal bovine serum by luciferase reporter gene based multicycle replication assay; type: functional, organism-based; conditions: Human immunodeficiency virus 1, NL4-3, MT2
[11] = Cytotoxicity against human MT2 cells; type: cell-based
[12] = system: Human immunodeficiency virus 1; test: Antiviral activity against wild type HIV-1 NL4-3 harbouring Gag AV370/T371A mutant infected in MT-2 cells assessed as inhibition of viral replication in presence of 10% of fetal bovine serum by luciferase reporter gene based multicycle replication assay; type: functional, organism-based; conditions: Human immunodeficiency virus 1, NL4-3, MT2
[13] = system: Human immunodeficiency virus 1; test: Antiviral activity against wild type HIV-1 NL4-3 harbouring Gag […]/V370A mutant infected in MT-2 cells assessed as inhibition of viral replication in presence of 10% of fetal bovine serum by luciferase reporter gene based multicycle replication assay; type: functional, organism-based; conditions: Human immunodeficiency virus 1, NL4-3, MT2
[14] = system: Human immunodeficiency virus 1; test: Antiviral activity against wild type HIV-1 NL4-3 harbouring Gag A364V mutant infected in MT-2 cells assessed as inhibition of viral replication in presence of 10% of fetal bovine serum by luciferase reporter gene based multicycle replication assay; type: functional, organism-based; conditions: Human immunodeficiency virus 1, NL4-3, MT2
[15] = Oral bioavailability in rat measured at 5 mg/kg up to 24 hrs; type: ADME, organism-based; conditions: in vivo; method in brief: as §1
[16] = AUCtotal in rat at 5 mg/kg, po measured after 24 hrs; type: ADME, organism-based; set-up: route oral, dose 5 mg/kg, time 24 hrs; conditions: in vivo; method in brief: as §1
[17] = Cmax in rat at 5 mg/kg, po measured after 24 hrs; type: ADME, organism-based; set-up: route oral, dose 5 mg/kg, time 24 hrs; conditions: in vivo; method in brief: as §1
[18] = AUC in rat at 5 mg/kg, po; conditions: in vivo

| Structure (SMILES) | EC50 [1] | EC50 [8] | EC50 [9] | EC50 [10] | CC50 [11] | EC50 [13] | further results |
| --- | --- | --- | --- | --- | --- | --- | --- |
| C=C(C)[C@@H]1CC[C@]2(C(=O)O)CC[C@]3(C)[C@H](CC[C@@H]4[C@@]5(C)CC=C(c6ccc(C(=O)O)cc6)C(C)(C)[C@@H]5CC[C@]43C)[C@@H]12 | 316 nM | – | – | – | – | – | half-life [2]: > 2 h; half-life [3]: > 2 h; AUC at 24 h [4]: 5.7 µM·h; Tmax [5]: 4 h; clearance [6]: 1 mL/min/kg; Vd [7]: 0.1 L/kg |
| C=C(C)[C@@H]1CC[C@]2(NCCN3CCC(S(C)(=O)=O)CC3)CC[C@]3(C)[C@H](CC[C@@H]4[C@@]5(C)CC=C(c6ccc(C(=O)O)cc6)C(C)(C)[C@@H]5CC[C@]43C)[C@@H]12 | – | 1.9 nM | – | – | – | – | – |
| C=C(C)[C@@H]1CC[C@]2(NCCN3CCS(=O)(=O)CC3)CC[C@]3(C)[C@H](CC[C@@H]4[C@@]5(C)CC=C(C6=CC[C@H](C(=O)O)CC6)C(C)(C)[C@@H]5CC[C@]43C)[C@@H]12 | 5 nM | 1.3 nM | 4.1 nM | 2 nM | 4100 nM | – | – |
| C=C(C)[C@@H]1CC[C@]2(CO)CC[C@]3(C)[C@H](CC[C@@H]4[C@@]5(C)CC=C(C#CC(=O)O)C(C)(C)[C@@H]5CC[C@]43C)[C@@H]12 | – | 252 nM | > 3000 nM | > 3000 nM | > 10000 nM | – | – |
| C=C(C)[C@@H]1CC[C@]2(NCCN3CCS(=O)(=O)CC3)CC[C@]3(C)[C@H](CC[C@@H]4[C@@]5(C)CC=C(C6=CC7(C6)CC(C(=O)O)(C(=O)O)C7)C(C)(C)[C@@H]5CC[C@]43C)[C@@H]12 | – | 13 nM | 61.1 nM | 28.8 nM | > 30000 nM | – | – |
| C=C(C)[C@@H]1CC[C@]2(NCCN3CCS(=O)(=O)CC3)CC[C@]3(C)[C@H](CC[C@@H]4[C@@]5(C)CC=C(CCCC(C(=O)O)C(=O)O)C(C)(C)[C@@H]5CC[C@]43C)[C@@H]12 | – | 306 nM | – | – | > 30000 nM | – | EC50 [12]: 555 nM |
| C=C(C)[C@@H]1CC[C@]2(NCCN3CCS(=O)(=O)CC3)CC[C@]3(C)[C@H](CC[C@@H]4[C@@]5(C)CC=C(CCCCC(=O)O)C(C)(C)[C@@H]5CC[C@]43C)[C@@H]12 | – | 2.3 nM | – | – | 10200 nM | – | EC50 [12]: 118 nM |
| C=C(C)[C@@H]1CC[C@]2(NCCN3CCS(=O)(=O)CC3)CC[C@]3(C)[C@H](CC[C@@H]4[C@@]5(C)CC=C(CCC(C)(C)CC(=O)O)C(C)(C)[C@@H]5CC[C@]43C)[C@@H]12 | 6.8 nM | 1.3 nM | 2.3 nM | – | 12300 nM | 1.6 nM | EC50 [14]: 1290 nM |
| C=C(C)[C@@H]1CC[C@]2(NCCN3CCS(=O)(=O)CC3)CC[C@]3(C)[C@H](CC[C@@H]4[C@@]5(C)CC=C(CCCC(C)(C)C(=O)O)C(C)(C)[C@@H]5CC[C@]43C)[C@@H]12 | – | 5.3 nM | – | – | 8200 nM | – | EC50 [12]: 29.7 nM |
| C=C(C)[C@@H]1CC[C@]2(NCCN3CCS(=O)(=O)CC3)CC[C@]3(C)[C@H](CC[C@@H]4[C@@]5(C)CC=C(C6=CC7(C6)CC(C(=O)O)C7)C(C)(C)[C@@H]5CC[C@]43C)[C@@H]12 (some centres undefined) | 7 nM | 1.5 nM | 5.9 nM | 1.6 nM | 11900 nM | 49 nM | EC50 [14]: 980 nM; half-life [2]: 1.15 h; half-life [3]: > 2 h; bioavailability [15]: 32%; AUC [16]: 13.5 µM·h; Tmax [5]: 6.3 h; Cmax [17]: 900 nM; clearance [6]: 2.9 mL/min/kg; Vd [7]: 1.4 L/kg |
| C=C(C)[C@@H]1CC[C@]2(C(=O)O)CC[C@]3(C)[C@H](CC[C@@H]4[C@@]5(C)CC=C(C6=CC7(C6)CC(C(=O)O)(C(=O)O)C7)C(C)(C)[C@@H]5CC[C@]43C)[C@@H]12 | – | 28.3 nM | 437 nM | 85.4 nM | 18600 nM | – | – |
| C=C(C)[C@@H]1CC[C@]2(NCCN3CCS(=O)(=O)CC3)CC[C@]3(C)[C@H](CC[C@@H]4[C@@]5(C)CC=C(CC6CCC(C(=O)O)CC6)C(C)(C)[C@@H]5CC[C@]43C)[C@@H]12 (some centres undefined) | – | 3 nM | – | – | 13500 nM | 12.4 nM | EC50 [12]: 5.6 nM; EC50 [14]: 1850 nM |
| C=C(C)[C@@H]1CC[C@]2(NCCN3CCS(=O)(=O)CC3)CC[C@]3(C)[C@H](CC[C@@H]4[C@@]5(C)C=CC(=C6CC7(C6)CC(C(=O)O)(C(=O)O)C7)C(C)(C)[C@@H]5CC[C@]43C)[C@@H]12 | – | 26.7 nM | 60.8 nM | 53.1 nM | > 10000 nM | – | – |
| C=C(C)[C@@H]1CC[C@]2(NCCN3CCS(=O)(=O)CC3)CC[C@]3(C)[C@H](CC[C@@H]4[C@@]5(C)CC=C(C6=CCC(C(=O)O)CC6)C(C)(C)[C@@H]5CC[C@]43C)[C@@H]12 (some centres undefined) | 8.9 nM | 0.6 nM | 2.1 nM | 0.8 nM | 9600 nM | – | – |
| C=C(C)[C@@H]1CC[C@]2(NCCN3CCC(S(C)(=O)=O)CC3)CC[C@]3(C)[C@H](CC[C@@H]4[C@@]5(C)CC=C(C6=CC[C@@H](C(=O)O)CC6)C(C)(C)[C@@H]5CC[C@]43C)[C@@H]12 | 5 nM | 2.7 nM | 2.7 nM | – | 9000 nM | 14.7 nM | EC50 [14]: 1800 nM |
| C=C(C)[C@@H]1CC[C@]2(NCCN3CCS(=O)(=O)CC3)CC[C@]3(C)[C@H](CC[C@@H]4[C@@]5(C)CC=C(C6=CC[C@@H](C(=O)O)CC6)C(C)(C)[C@@H]5CC[C@]43C)[C@@H]12 | 5.7 nM | 0.9 nM | 3.1 nM | 1.3 nM | 12200 nM | – | half-life [2]: 0.967 h; half-life [3]: > 2 h; bioavailability [15]: 58%; AUC [16]: 15.8 µM·h; Tmax [5]: 2.7 h; Cmax [17]: 1100 nM; clearance [6]: 4.3 mL/min/kg; Vd [7]: 2.3 L/kg |
| C=C(C)[C@@H]1CC[C@]2(NCCN3CCC(S(C)(=O)=O)CC3)CC[C@]3(C)[C@H](CC[C@@H]4[C@@]5(C)CC=C(C6=CC[C@H](C(=O)O)CC6)C(C)(C)[C@@H]5CC[C@]43C)[C@@H]12 | 6.6 nM | 1.4 nM | 4.2 nM | – | 9100 nM | 9.6 nM | EC50 [14]: 878 nM |
| C=C(C)[C@@H]1CC[C@]2(NCCN3CCS(=O)(=O)CC3)CC[C@]3(C)[C@H](CC[C@@H]4[C@@]5(C)CC=C(C6=CCC(C(=O)O)(C(=O)O)CC6)C(C)(C)[C@@H]5CC[C@]43C)[C@@H]12 | – | 99 nM | 40.1 nM | 39.2 nM | 13200 nM | 113 nM | – |
| C=C(C)[C@@H]1CC[C@]2(C(=O)O)CC[C@]3(C)[C@H](CC[C@@H]4[C@@]5(C)CC[C@H](OC(=O)CC(C)(C)C(=O)O)C(C)(C)[C@@H]5CC[C@]43C)[C@@H]12 [BEVIRIMAT] | – | – | – | – | – | – | half-life [2]: > 2 h; half-life [3]: 0.492 h; F ([15]; 5 mg/kg, 24 h): 54%; Tmax [5]: 1.8 h |
| C=C(C)[C@@H]1CC[C@]2(NCCN3CCS(=O)(=O)CC3)CC[C@]3(C)[C@H](CC[C@@H]4[C@@]5(C)CC=C(c6ccc(C(=O)O)cc6)C(C)(C)[C@@H]5CC[C@]43C)[C@@H]12 [BMS-955176] | 11.5 nM | – | 13 nM | 2.7 nM | – | 148 nM | EC50 [12]: 23 nM; half-life [2]: > 2 h; half-life [3]: > 2 h; AUC [16]: 14.2 µM·h; Tmax [5]: 6 h; Cmax [17]: 1200 nM; AUC [18]: 4.1 µM·h |
